Assay results reported in ChEMBL document CHEMBL1137781, “Synthesis and preclinical evaluation of novel PET probes for P-glycoprotein function and expression” (J Med Chem, 2009).

What was measured:
Conditions in all cases: in vivo
[1] = Biodistribution in Wistar rat frontal cortex at 40+/-4 MBq, iv after 80 mins; type: ADME, organism-based
Method in brief: (§1)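 Male Wistar rats (12 h light/dark, chow ad libitum) were fitted with a femoral arterial cannula under isoflurane. They were pretreated via tail vein with saline, cyclosporin A (50 mg/kg), or nonradioactive tracer compound (15 mg/kg; 10 mg/mL in saline with 35% ethanol). The 11C tracer was then given via penile vein, followed by 76 min microPET. Animals were then terminated; excised tissues were weighed and gamma-counted with decay correction. Values are SUVs (tissue MBq/g × body weight g / injected MBq).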

Spleen = assay: Biodistribution in Wistar rat spleen at 40+/-4 MBq, iv after 80 mins; type: ADME, organism-based
Duodenum = assay: Biodistribution in Wistar rat duodenum at 40+/-4 MBq, iv after 80 mins; type: ADME, organism-based; method in brief: as §1
Liver [2] = assay: Biodistribution in 50 mg/kg cyclosporin A pretreated Wistar rat liver at 27+/-2 MBq, iv after 80 mins; type: ADME, organism-based; parameters: dose 50 mg/kg, route intravenous
[3] = Biodistribution in 50 mg/kg cyclosporin A pretreated Wistar rat parietal/temporal/occipital cortex at 27+/-2 MBq, iv after 80 mins; type: ADME, organism-based; parameters: dose 50 mg/kg, route intravenous
Bone = assay: Biodistribution in 50 mg/kg cyclosporin A pretreated Wistar rat bone at 27+/-2 MBq, iv after 80 mins; type: ADME, organism-based, Bone element; parameters: dose 50 mg/kg, route intravenous
Method in brief: (§2)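 Male Wistar rats pretreated via tail vein with saline or cyclosporin A (50 mg/kg, commercial solution), then given the [11C] tracer via penile vein. After microPET scanning the anesthetized rats were killed. Tissues were excised and weighed, and blood was centrifuged into plasma and cells. γ counting with decay correction. Results as SUV (tissue MBq/g × body weight/injected dose).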

Heart [4] = assay: Biodistribution in 50 mg/kg cyclosporin A pretreated Wistar rat heart at 27+/-2 MBq, iv after 80 mins; type: ADME, organism-based; parameters: dose 50 mg/kg, route intravenous
Muscle tissue = assay: Biodistribution in Wistar rat muscle at 40+/-4 MBq, iv after 80 mins; type: ADME, organism-based; method in brief: as §1
Ileum [5] = assay: Biodistribution in Wistar rat ileum at 40+/-4 MBq, iv after 80 mins; type: ADME, organism-based; method in brief: as §1
Liver [6] = assay: Biodistribution in Wistar rat liver at 40+/-4 MBq, iv after 80 mins; type: ADME, organism-based; method in brief: as §1
Striatum = assay: Biodistribution in Wistar rat striatum at 40+/-4 MBq, iv after 80 mins; type: ADME, organism-based
Pancreas = assay: Biodistribution in Wistar rat pancreas at 40+/-4 MBq, iv after 80 mins; type: ADME, organism-based; method in brief: as §1
Ileum [7] = assay: Biodistribution in 50 mg/kg cyclosporin A pretreated Wistar rat ileum at 27+/-2 MBq, iv after 80 mins; type: ADME, organism-based; parameters: dose 50 mg/kg, route intravenous
Lung = assay: Biodistribution in Wistar rat lung at 40+/-4 MBq, iv after 80 mins; type: ADME, organism-based; method in brief: as §1
[8] = Biodistribution in 50 mg/kg cyclosporin A pretreated Wistar rat amygdala at 27+/-2 MBq, iv after 80 mins; type: ADME, organism-based; parameters: dose 50 mg/kg, route intravenous; method in brief: as §2
[9] = Biodistribution in Wistar rat parietal/temporal/occipital cortex at 40+/-4 MBq, iv after 80 mins; type: ADME, organism-based; method in brief: as §1
[10] = Biodistribution in Wistar rat trachea at 40+/-4 MBq, iv after 80 mins; type: ADME, organism-based
[11] = Biodistribution in 50 mg/kg cyclosporin A pretreated Wistar rat bulbus olfactorius at 27+/-2 MBq, iv after 80 mins; type: ADME, organism-based, Olfactory bulb; parameters: dose 50 mg/kg, route intravenous; method in brief: as §2
[12] = Biodistribution in 50 mg/kg cyclosporin A pretreated Wistar rat red blood cells at 27+/-2 MBq, iv after 80 mins; type: ADME, organism-based, Erythrocyte; parameters: dose 50 mg/kg, route intravenous
Heart [13] = assay: Biodistribution in Wistar rat heart at 40+/-4 MBq, iv after 80 mins; type: ADME, organism-based; method in brief: as §1
Pons = assay: Biodistribution in 50 mg/kg cyclosporin A pretreated Wistar rat pons at 27+/-2 MBq, iv after 80 mins; type: ADME, organism-based; parameters: dose 50 mg/kg, route intravenous
Colon = assay: Biodistribution in 50 mg/kg cyclosporin A pretreated Wistar rat colon at 27+/-2 MBq, iv after 80 mins; type: ADME, organism-based; parameters: dose 50 mg/kg, route intravenous; method in brief: as §2
[14] = Biodistribution in Wistar rat bulbus olfactorius at 40+/-4 MBq, iv after 80 mins; type: ADME, organism-based, Olfactory bulb
[15] = Biodistribution in 50 mg/kg cyclosporin A pretreated Wistar rat medulla at 27+/-2 MBq, iv after 80 mins; type: ADME, organism-based, Medulla of organ; parameters: dose 50 mg/kg, route intravenous
Cerebellum = assay: Biodistribution in Wistar rat cerebellum at 40+/-4 MBq, iv after 80 mins; type: ADME, organism-based
[16] = Biodistribution in Wistar rat medulla at 40+/-4 MBq, iv after 80 mins; type: ADME, organism-based, Medulla of organ; method in brief: as §1
Kidney = assay: Biodistribution in 50 mg/kg cyclosporin A pretreated Wistar rat kidney at 27+/-2 MBq, iv after 80 mins; type: ADME, organism-based; parameters: dose 50 mg/kg, route intravenous
[17] = Biodistribution in Wistar rat cingulate cortex at 40+/-4 MBq, iv after 80 mins; type: ADME, organism-based; method in brief: as §1

COc1cc2c(cc1OC)CN(CCCC1CCCc3c(O[11CH3])cccc31)CC2 (stereo not drawn)
SUV [1]: 0.36
SUV (Spleen): 1.64
SUV (Duodenum): 2.74
SUV (Liver [2]): 2.67
SUV [3]: 1.04
SUV (Bone): 0.26
SUV (Heart [4]): 0.34
SUV (Muscle tissue): 0.37
SUV (Ileum [5]): 1.27
SUV (Liver [6]): 3.27
SUV (Striatum): 0.31
SUV (Pancreas): 3.16
SUV (Ileum [7]): 1.1
SUV (Lung): 1.19
SUV [8]: 1.07
SUV [9]: 0.36
SUV [10]: 0.78
SUV [11]: 0.84
SUV [12]: 0.16
SUV (Heart [13]): 0.37
SUV (Pons): 1.28
SUV (Colon): 1.81
SUV [14]: 0.33
SUV [15]: 1.14
SUV (Cerebellum): 0.5
SUV [16]: 0.41
SUV (Kidney): 1.47
SUV [17]: 0.37
